Screening results: PubChem, several laboratories
In the library only some 5.3% were active in any assay of this set; here they are far more common.
Mdm2 MdmX PPI: inhibitors of human Mdm2-MdmX association, primary screen, cell-based, luminescence, split luciferase, SaOS-2, uHTS. SaOS-2 split-luciferase Mdm2/MdmX complementation. inhibition, % at 8 µM. 3% of 330,000 active. AID 485346, 2010;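 active means inhibition of at least 50% at 8 µM in the primary screen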
Target sequence (O15151 whole entry, looked up): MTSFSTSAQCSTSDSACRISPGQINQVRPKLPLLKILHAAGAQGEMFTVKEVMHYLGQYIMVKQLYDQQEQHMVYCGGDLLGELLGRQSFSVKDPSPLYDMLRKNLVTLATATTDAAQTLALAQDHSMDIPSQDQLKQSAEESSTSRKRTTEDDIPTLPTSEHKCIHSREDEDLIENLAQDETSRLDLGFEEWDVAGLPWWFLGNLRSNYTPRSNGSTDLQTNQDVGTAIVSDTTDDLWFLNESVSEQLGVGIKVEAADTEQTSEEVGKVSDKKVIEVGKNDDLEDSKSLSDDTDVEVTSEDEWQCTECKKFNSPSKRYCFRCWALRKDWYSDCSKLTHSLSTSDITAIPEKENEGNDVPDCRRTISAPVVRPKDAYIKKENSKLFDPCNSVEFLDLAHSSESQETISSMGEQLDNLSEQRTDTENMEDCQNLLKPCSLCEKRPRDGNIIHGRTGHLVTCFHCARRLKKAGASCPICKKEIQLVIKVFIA
Target sequence (Q00987 whole entry, looked up): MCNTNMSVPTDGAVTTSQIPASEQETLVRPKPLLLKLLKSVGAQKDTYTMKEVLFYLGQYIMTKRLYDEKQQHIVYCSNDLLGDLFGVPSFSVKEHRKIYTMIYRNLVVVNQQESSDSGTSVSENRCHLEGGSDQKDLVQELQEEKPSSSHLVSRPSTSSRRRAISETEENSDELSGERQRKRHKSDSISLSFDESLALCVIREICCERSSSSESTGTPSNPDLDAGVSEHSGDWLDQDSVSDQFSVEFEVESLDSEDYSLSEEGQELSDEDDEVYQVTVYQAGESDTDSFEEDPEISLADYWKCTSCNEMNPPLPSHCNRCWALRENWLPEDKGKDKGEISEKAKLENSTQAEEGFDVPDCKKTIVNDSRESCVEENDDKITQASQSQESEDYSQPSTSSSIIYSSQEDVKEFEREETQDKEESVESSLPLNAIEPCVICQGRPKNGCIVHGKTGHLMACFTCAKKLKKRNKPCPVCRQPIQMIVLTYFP
CSC inhib: cancer stem cell viability inhibitors, primary screen, luminescence. 1.1% of 300,000 active. cancer stem cell-like cells viability. AID 2717, 2010. inhibition, % at 7.5 µM; in the data active means inhibition above about 75%; inconclusive means no clear call, values can overlap the other calls; tested in HMLE shEcad cells
T cruzi inh: inhibitors of intracellular T. cruzi growth, primary screen, luminescence, NIH3T3 host cells; AID 1885, 2009; 1.4% of 300,000 active; inhibition, % (concentration not given with the values); T. cruzi beta-gal in NIH3T3, 90 h;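 active means mean inhibition across valid replicates above about 55%, limit read from the data; inconclusive means mean below that limit but half or more replicates reach it; inactive means mean below it, under half of replicates reach it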;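 further: signal also drops with host cell toxicity which is not excluded here; 0% = plate median of DMSO wells and 100% = zero luminescence signal; higher percent means less beta-gal luminescence so fewer parasites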
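Incubation – ≥90 h infection period, 3 h prior cell attachment · System – NIH/3T3 fibroblasts plus reporter T. cruzi · Doses – compound pinned at 50 nL/well, DMSO · Read-out basis – percent inhibition of parasite-derived β-gal signal · Signal – luminescent β-galactosidase signal after 60 min lysis · Also added – 5000 T. cruzi trypomastigotes/well · Medium – Low-serum DMEM with 2% FBS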
NALP3 yeast inh: NALP3 inflammasome inhibitors in reconstituted yeast, primary screen, luminescence, uHTS; 0.39% of 330,000 active; inhibition, % at 10 µM; Yeast reconstituted NLRP3/ASC/caspase-1, beta-gal luminescence, 24 h;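 active means inhibition of 50% or more; inactive means inhibition below 50%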;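 further: plate controls were induced DMSO wells for no effect and uninduced yeast grown without galactose for full effect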
Beta cell apopt: inhibitors of cytokine-induced beta cell apoptosis, primary screen, luminescence; protection from apoptosis, % (test concentration not listed); AID 435005, 2010; INS-1E cytokine-induced death, ATP luminescence, 48 h; percent of positive-control rescue, neutral wells zero; 0.8% of 300,000 active;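 active means Every replicate reaches about 75%, or at least half do and their mean reaches it too, limit read from the data; inconclusive means At least half of replicates reach the limit but their mean does not; inactive means Under half of replicates reach the limit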;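 further: 0% = cytokine-treated negative control wells and 100% = positive control rescue; higher means more ATP so stronger rescue from cytokine killing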
Calb FLC: C. albicans growth inhibition with fluconazole, primary screen, CaCi-2 strain, Alamar Blue fluorescence | growth inhibition, % (no concentration beside the values) | C. albicans CaCi-2 (fluconazole-resistant clinical isolate) + fluconazole, 48 h | 0.57% of 300,000 active | AID 1979, 2009;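 active means growth inhibition above about 58% in most replicates, limit read from the data, passing the limit was not always enough; inconclusive means exactly half the replicates above a set limit; inactive means most replicates below a set limit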;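 further: all wells also contain fluconazole at 8 µg/ml as a sub-toxic cotreatment; 0% = median of DMSO wells and 100% = median of geldanamycin control wells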
Mdm2 MdmX conf: Mdm2-MdmX complex disruptors, retested hits, confirmation, luminescence, single concentration | shares compounds with Mdm2 MdmX PPI | 55% of 10,000 active | Mdm2-MdmX binding, luminescent assay | inhibition, % at 8 µM; in the data active means inhibition above about 40%
FLuc counter: full-length luciferase signal inhibition, confirmation, counter-screen for Mdm2/MdmX interaction inhibitor project, cell-based, single concentration, SaOS-2. shares compounds with Mdm2 MdmX PPI. SaOS-2 full-length luciferase counterscreen, luminescence. inhibition, % at 8 µM. 77% of 6,200 active;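 active means mean inhibition at 8 µM reaching about 37%, which flags the compound as non-specific, limit read from the data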;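 further: p53-null SaOS-2 cells with luciferase driven by a doxycycline-inducible promoter; compound on cells about two nights before reading with doxycycline added after day one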
* marks the source's active call; other numbers are inactive results; u = inconclusive; x = no result shown; + = active, no number.

SMILES | Mdm2 MdmX PPI | CSC inhib | T cruzi inh | NALP3 yeast inh | Beta cell apopt | Calb FLC | Mdm2 MdmX conf | FLuc counter
Cc1cc(C(=O)CCl)c(C)n1CCc1ccc(Cl)cc1 | 92.6* | 116.0* | 61.6* | -97.3 | 27.8 | -32.0 | 69.2* | 30.7
CCN(CC)S(=O)(=O)c1ccc(C2=NOC3(C2)N(C)c2ccccc2C3(C)C)cc1 (centres undefined) | 71.8* | 24.1 | 28.2 | 28.8 | 12.3 | 4.2 | 69.2* | 79.1*
N#Cc1nc(NCC(F)F)nc(Nc2cc(F)cc(F)c2)n1 | 64.3* | 30.5 | x | 18.2 | 5.0 | x | 58.5* | 28.0
COc1cc(-c2cc3nc4ccccc4n3c(N)c2C#N)cc(OC)c1OC | 76.6* | 26.0 | 3.4 | 2.2 | 2.6 | 12.2 | 64.4* | 93.0*
CCc1cc(=O)oc2c3c(cc(OCC(=O)NCCCC(=O)O)c12)OC(C)(C)CC3 | -14.2 | 6.4 | -6.5 | 9.3 | -6.2 | -4.9 | x | x
N=c1c2c(-c3ccccc3)c(-c3ccccc3)n(Cc3ccco3)c2ncn1CCO | 82.4* | 37.2 | 34.3 | 6.7 | 9.4 | 4.7 | 61.2* | 57.4*
COc1ccccc1N1CCN(C(=O)CCS(=O)(=O)c2ccc3c(c2)oc(=O)n3C)CC1 | 18.1 | -10.9 | 2.7 | 7.7 | -6.7 | 5.9 | x | x
CC(=O)Nc1ccc(/C(C)=N/Nc2nc(Nc3cccc4ccccc34)nc(N3CCOCC3)n2)cc1 | 54.3* | -2.9 | 26.9 | 12.3 | 68.0 | -4.1 | 27.6 | x
Cc1ccc(C)c(OCc2nnc(NC(=O)c3ccc4c(c3)OCO4)s2)c1 | 68.5* | -4.5 | -7.4 | -16.2 | 0.2 | 1.0 | 28.0 | x
CCOC(=O)N1CCN(c2ccnc3cc(Cl)ccc23)CC1 | -6.3 | -0.6 | 4.9 | 15.1 | 1.2 | 52.0 | x | x
CCOc1ccc(Oc2ccccc2NC(=O)CSCC(=O)Nc2cc(C)on2)cc1 | 6.9 | 5.9 | -7.2 | 15.6 | -4.8 | -5.8 | x | x
COc1ccc(C2/C(=C(/O)c3ccc(Br)cc3)C(=O)C(=O)N2C)cc1OC (centres undefined) | 12.8 | -4.5 | -9.0 | 20.3 | -4.8 | -14.0 | x | x
COc1ccc(N(C(C)=O)C2C=CS(=O)(=O)C2)c(OC)c1 (centres undefined) | 8.4 | -2.5 | -10.6 | 13.6 | 7.8 | -33.4 | x | x
Cc1ccc(Nc2nc(N)c([N+](=O)[O-])c(N3CCOCC3)n2)cc1C | -3.0 | -5.4 | 14.0 | 7.4 | -7.1 | u | x | x
O=C(Nc1cccc(-c2cn3ccccc3n2)c1)c1cnccn1 | -30.5 | 1.0 | -8.5 | 3.1 | 2.3 | 6.3 | x | x
CC1(C)Cc2ccccc2C(c2cc3ccccc3oc2=O)=N1 | 62.3* | 6.7 | 7.7 | -1.6 | -2.0 | -3.2 | 26.3 | x
O=c1c([N+](=O)[O-])c(N2CCCCCC2)c2ccccc2n1-c1ccccc1 | -1.4 | -3.3 | 11.0 | 12.8 | -0.6 | 5.6 | x | x
CCN(CC)CCN(C(=O)c1ccc(S(=O)(=O)N(CC)c2ccccc2)cc1)c1nc2c(OC)ccc(OC)c2s1 | 37.7 | -4.8 | 11.5 | 13.2 | -8.2 | 2.1 | x | x
Cc1cc(C(=O)Cn2ncc(Cl)c(Cl)c2=O)c(C)n1CC(F)(F)F | 98.3* | x | -29.4 | 15.1 | x | -3.2 | 67.5* | 1.8
O=C(CCS(=O)(=O)c1cccc2nsnc12)N1CCN(Cc2ccc3c(c2)OCO3)CC1 | -2.5 | -16.4 | -3.0 | -15.8 | -7.3 | -13.2 | x | x
O=C1NC(=O)/C(=C\c2ccsc2)N1 | -4.3 | 0.5 | 1.3 | 11.3 | 3.7 | -6.2 | x | x
O=C(CCN1C(=O)/C(=C/c2cccs2)SC1=S)Nc1cccc(O)c1 | 35.2 | -2.3 | 2.6 | 22.9 | x | -0.5 | x | x
Cc1cc(C)c(S(=O)(=O)c2ccc(Cl)cc2)c(Cl)n1 | 22.8 | -11.7 | 7.6 | 20.5 | 2.2 | 24.6 | x | x
C/C(Cl)=C\Cn1c(O)c(N=NC(N)=S)c2cc(Br)ccc21 | 74.6* | x | 76.7* | 1.2 | 29.9 | u | 49.0* | 74.4*
CCCn1c(C(C)Nc2nc(-c3ccc(Cl)c([N+](=O)[O-])c3)cs2)nc2cc(Cl)c(N3CCCCC3)cc21 (centres undefined) | 61.4* | 1.6 | 7.3 | 17.1 | 4.6 | -2.4 | 21.1 | x
SMILES | Mdm2 MdmX PPI | CSC inhib | T cruzi inh | NALP3 yeast inh | Beta cell apopt | Calb FLC | Mdm2 MdmX conf | FLuc counter
CCCCC(=O)NC(c1ccc(N(CC)CC)cc1)c1ccc2cccnc2c1O (centres undefined) | 82.5* | + | 68.1* | 14.2 | 88.6* | 121.0* | 85.8* | 20.0
CCCCn1c(N)c(N(CCOC)C(=O)C2CCN(S(=O)(=O)c3ccc(C)cc3C)CC2)c(=O)[nH]c1=O | 19.9 | -12.5 | -11.1 | 0.2 | -7.0 | 4.0 | x | x
N/C(=N/OS(=O)(=O)c1ccc([N+](=O)[O-])cc1)c1ccncc1 | 2.8 | -5.4 | -0.8 | -8.2 | -5.4 | -2.9 | x | x
COc1cc(NC(=O)c2cc3ccccc3cc2O)c(OC)cc1Cl | 100.3* | 76.4* | -0.7 | 17.0 | 110.6* | -6.5 | 91.2* | 42.4*
CCNc1nc(NC(C)(C)C)nc(N(CC)n2cnnc2)n1 | 20.8 | -11.1 | 14.9 | -6.2 | 1.2 | -26.3 | x | x
Cc1ccc(NC(=O)C2CC(=O)NC(N3CCc4ccccc43)=N2)cc1 (centres undefined) | -6.0 | 24.6 | 1.4 | -0.9 | 1.8 | 4.8 | x | x
O=C(Nc1cccc(S(=O)(=O)NCc2ccco2)c1)c1cc(-c2ccc(F)cc2)nc2ccccc12 | 68.9* | 1.9 | 48.8 | 25.7 | x | 14.9 | 32.2 | 75.9*
CCN(CC)c1ccc(/C=N/NC(=O)CCC(=O)NCc2ccccc2)c(O)c1 | 71.4* | 82.2* | 26.9 | -9.4 | 97.8* | -0.8 | 76.1* | 33.7
CC(C)N1CCc2c(sc(NC(=O)c3ccco3)c2C(N)=O)C1 | 15.8 | -5.2 | 19.5 | 0.7 | -1.9 | 8.2 | x | x
COc1ccc(OC)c(C2CC(=O)Nc3cc(OC)c(OC)c(OC)c32)c1 (centres undefined) | 55.8* | -4.1 | -14.6 | 8.4 | -10.4 | -3.5 | 31.9 | x
CC(C)(C)c1ccc(/C=C2\SC(=O)N(CCNC(=O)c3cccc(S(=O)(=O)N4CCOCC4)c3)C2=O)cc1 | 70.0* | x | 21.4 | 3.3 | x | 1.4 | 75.9* | 86.1*
CC(C)O/N=C1\C(=O)N(c2ccccc2)c2ccccc21 | 8.9 | -5.9 | 29.0 | 7.7 | 3.8 | 19.3 | x | x
O=C(COC(=O)C12CC3CC(CC(C3)C1)C2)NCc1ccccc1 | -0.5 | 8.0 | x | 24.2 | -2.3 | x | x | x
CCN(C[C@H]1N[C@@](CC)(C(=O)OC)[C@H]2C(=O)N(Cc3ccccc3)C(=O)[C@@H]12)C(=O)Nc1ccc(Cl)cc1 | 60.4* | x | x | 5.8 | x | x | 62.0* | 58.0*
